In PubChem BioAssay AID588420 (The Scripps Research Institute Molecular Screening Center, 2011) one finds IC50 data, which are given here for one compound.

Active and inactive are the calls of the source.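 The calls were made as follows: active = IC50 at or below 1 µM; inactive = the rest.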

This assay addresses Protein-arginine deiminase type-4 (Homo sapiens) (UniProt Q9UM07). Nature of the assay: recombinant human PAD4 inhibitors – biochemical, BAEE substrate, citrulline absorbance, 8-point 0-10 µM, late-stage follow-up (AID 588420). The note with it: recombinant PAD4, BAEE citrulline colorimetric absorbance. The procedure, abridged: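 Assay system: recombinant PAD4 enzyme. Quantity: 0.2 µM PAD4. Probe or stimulus: 10 mM BAEE. Incubation: 15 min preincubation plus 15 min reaction at 37 °C. Measured by: colorimetric citrulline absorbance at 540 nm. Repeats: duplicates.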

Sequence of Protein-arginine deiminase type-4 (Homo sapiens) (Q9UM07 whole entry, looked up): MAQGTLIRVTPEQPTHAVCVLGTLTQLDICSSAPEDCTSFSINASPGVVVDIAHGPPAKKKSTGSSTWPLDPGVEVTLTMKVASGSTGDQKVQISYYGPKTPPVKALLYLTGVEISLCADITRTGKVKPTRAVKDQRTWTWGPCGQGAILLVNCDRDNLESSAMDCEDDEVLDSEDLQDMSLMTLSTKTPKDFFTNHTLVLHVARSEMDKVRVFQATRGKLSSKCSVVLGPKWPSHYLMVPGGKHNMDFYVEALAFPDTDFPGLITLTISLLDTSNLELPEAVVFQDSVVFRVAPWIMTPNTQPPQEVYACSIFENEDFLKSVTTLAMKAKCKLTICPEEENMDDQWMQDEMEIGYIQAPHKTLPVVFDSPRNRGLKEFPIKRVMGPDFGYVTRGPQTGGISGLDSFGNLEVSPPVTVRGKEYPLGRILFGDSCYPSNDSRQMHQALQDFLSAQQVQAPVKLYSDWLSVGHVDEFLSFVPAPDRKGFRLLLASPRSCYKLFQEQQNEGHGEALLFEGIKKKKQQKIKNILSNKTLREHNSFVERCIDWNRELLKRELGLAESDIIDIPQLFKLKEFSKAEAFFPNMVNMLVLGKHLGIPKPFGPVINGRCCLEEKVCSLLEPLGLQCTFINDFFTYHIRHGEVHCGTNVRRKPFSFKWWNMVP

For `COC1=CC(=O)c2nc(C#N)ccc2C1=O`, the IC50 result was “inactive”.
